Assay results from ChEMBL document CHEMBL4033798, “Discovery of Novel KRAS-PDEδ Inhibitors by Fragment-Based Drug Design” (J Med Chem, 2018).
pIC50: −log10 of the molar value.

test system: CAPAN-1; experiment: Induction of apoptosis in KRAS-dependent human Capan1 cells after 48 hrs by Annexin-V FITC/propidium iodide staining-based flow cytometry; assay type: functional, cell-based; conditions: not given
Procedure, shortened: (§1)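 Capan-1 cells were exposed to compound for 48 h, with 0.1% DMSO as the vehicle control. The read-out is the percentage of apoptotic cells. Compounds were tested at 10, 25 or 50 μM.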

| Compound | Activity |
| --- | --- |
| O=C1c2cc(F)ccc2N(CC2CC2)C(c2ccccc2F)N1C1CCN(CCCn2ccnc2-c2ccccc2)CC1 (stereo not drawn) | Dose-dependent effect |

test system: CAPAN-1; experiment: Induction of apoptosis in KRAS-dependent human Capan1 cells at 10 uM incubated for 48 hrs by Annexin-V FITC/propidium iodide staining-based flow cytometry (reference value: 3.51%); assay type: functional; conditions: not given; procedure, shortened: as §1

| Compound | Activity [%] |
| --- | --- |
| O=C1c2cc(F)ccc2N(CC2CC2)C(c2ccccc2F)N1C1CCN(CCCn2ccnc2-c2ccccc2)CC1 (stereo not drawn) | 17.95 |

test system: CAPAN-1; experiment: Induction of apoptosis in KRAS-dependent human Capan1 cells at 50 uM incubated for 48 hrs by Annexin-V FITC/propidium iodide staining-based flow cytometry (reference value: 3.51%); assay type: functional; conditions: not given; procedure, shortened: as §1

| Compound | Activity [%] |
| --- | --- |
| Cc1ccc(-n2nc3c(=O)n(CCCC(=O)NCC(C)c4ccccc4)nc(C)c3c2C)cc1 (stereo not drawn) | 20.5 |

test system: CAPAN-1; experiment: Induction of apoptosis in KRAS-dependent human Capan1 cells at 25 uM incubated for 48 hrs by Annexin-V FITC/propidium iodide staining-based flow cytometry (reference value: 3.51%); assay type: functional; conditions: not given; procedure, shortened: as §1

| Compound | Activity [%] |
| --- | --- |
| O=C1c2cc(F)ccc2N(CC2CC2)C(c2ccccc2F)N1C1CCN(CCCn2ccnc2-c2ccccc2)CC1 (stereo not drawn) | 36.4 |

test system: CAPAN-1; experiment: Antiproliferative activity against KRAS-dependent human Capan1 cells after 48 hrs by CCK8 assay; conditions: CAPAN-1, 48 h

| Compound | pIC50 |
| --- | --- |
| O=C1c2ccc(Cl)cc2NC(c2ccccc2F)N1CCOc1ccc(-c2nc3ccccc3n2Cc2ccncc2)cc1 (stereo not drawn) | < 4.00 |
| O=C1c2ccccc2NC(c2ccccc2F)N1CCOc1ccc(-c2nc3ccccc3n2Cc2ccncc2)cc1 (stereo not drawn) | < 4.00 |
| O=C1c2cc(F)ccc2N(CC2CC2)C(c2ccccc2F)N1C1CCN(CCCn2ccnc2-c2ccccc2)CC1 (stereo not drawn) | 5.06 |
| CN1c2ccc(F)cc2C(=O)N(C2CCN(CCCn3ccnc3-c3ccccc3)CC2)C1c1ccccc1F (stereo not drawn) | 4.33 |
| Cc1nc2ccccc2n1CCOc1ccc(N2C(=O)c3ccccc3NC2c2ccccc2F)cc1 (stereo not drawn) | < 4.00 |
| O=C1c2ccccc2NC(c2ccccc2F)N1c1ccc(OCCn2ccnc2-c2ccccc2)cc1 (stereo not drawn) | < 4.00 |
| Cc1nccn1CCOc1ccc(N2C(=O)c3ccccc3NC2c2ccccn2)cc1 (stereo not drawn) | < 4.00 |
| O=C1c2ccc(F)cc2NC(c2ccccc2F)N1CCOc1ccc(-c2nc3ccccc3n2Cc2ccncc2)cc1 (stereo not drawn) | < 4.00 |
| Cc1ccc2c(c1)C(=O)N(CCOc1ccc(-c3nc4ccccc4n3Cc3ccncc3)cc1)C(c1ccccc1F)N2 (stereo not drawn) | < 4.00 |
| O=C1c2ccccc2NC(c2ccccn2)N1c1ccc(OCCn2ccnc2)cc1 (stereo not drawn) | < 4.00 |
| Cc1ccc(-n2nc3c(=O)n(CCCC(=O)NCC(C)c4ccccc4)nc(C)c3c2C)cc1 (stereo not drawn) | 4.32 |
| O=C1c2ccccc2NC(c2ccccn2)N1c1ccc(OCCn2ccnc2-c2ccccc2)cc1 (stereo not drawn) | 4.28 |
| COc1ccc2c(c1)C(=O)N(C1CCN(CCCn3ccnc3-c3ccccc3)CC1)C(c1ccccc1F)N2 (stereo not drawn) | 4.13 |
| O=C1c2ccccc2NC(c2ccccc2F)N1c1ccc(OCCn2ccnc2)cc1 (stereo not drawn) | < 4.00 |
| COc1ccc2c(c1)NC(c1ccccc1F)N(C1CCN(CCCn3ccnc3-c3ccccc3)CC1)C2=O (stereo not drawn) | 4.09 |
| O=C1c2cc(F)ccc2N(CC2CCC2)C(c2ccccc2F)N1C1CCN(CCCn2ccnc2-c2ccccc2)CC1 (stereo not drawn) | 4.94 |
| Cc1nccn1CCOc1ccc(N2C(=O)c3ccccc3NC2c2ccccc2F)cc1 (stereo not drawn) | < 4.00 |
| O=C1c2ccccc2NC(c2ccccn2)N1c1ccc(OCCn2c(-c3ccccc3)nc3ccccc32)cc1 (stereo not drawn) | < 4.00 |
| O=C1c2cc(Cl)ccc2NC(c2ccccc2F)N1CCOc1ccc(-c2nc3ccccc3n2Cc2ccncc2)cc1 (stereo not drawn) | < 4.00 |
| O=C1c2cc(F)ccc2NC(c2ccccc2F)N1CCOc1ccc(-c2nc3ccccc3n2Cc2ccncc2)cc1 (stereo not drawn) | < 4.00 |
| O=C1c2ccccc2NC(c2ccccc2F)N1C1CCN(CCCn2ccnc2-c2ccccc2)CC1 (stereo not drawn) | 4.47 |
| Cc1ccc2c(c1)C(=O)N(C1CCN(CCCn3ccnc3-c3ccccc3)CC1)C(c1ccccc1F)N2 (stereo not drawn) | 4.38 |
| O=C1c2ccccc2NC(c2ccccc2F)N1c1ccc(OCCn2c(-c3ccccc3)nc3ccccc32)cc1 (stereo not drawn) | < 4.00 |
| Cc1ccc2c(c1)NC(c1ccccc1F)N(C1CCN(CCCn3ccnc3-c3ccccc3)CC1)C2=O (stereo not drawn) | 4.11 |
| O=C1c2cc(F)ccc2N(CC2CCCCC2)C(c2ccccc2F)N1C1CCN(CCCn2ccnc2-c2ccccc2)CC1 (stereo not drawn) | 4.26 |
| COc1ccc2c(c1)NC(c1ccccc1F)N(CCOc1ccc(-c3nc4ccccc4n3Cc3ccncc3)cc1)C2=O (stereo not drawn) | < 4.00 |
| O=C1c2cc(F)ccc2N(CC2CCCC2)C(c2ccccc2F)N1C1CCN(CCCn2ccnc2-c2ccccc2)CC1 (stereo not drawn) | 4.91 |
| O=C1c2cc(F)ccc2NC(c2ccccc2F)N1C1CCN(CCCn2ccnc2-c2ccccc2)CC1 (stereo not drawn) | 4.48 |
| O=C1c2ccc(F)cc2NC(c2ccccc2F)N1C1CCN(CCCn2ccnc2-c2ccccc2)CC1 (stereo not drawn) | 4.46 |
